In brackets after ≈: the same amount, converted by molar mass.
Key:
Type in all cases: functional
[1] = Antioxidant activity assessed as nitric oxide radical scavenging activity after 150 mins
Outline: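 10 mM sodium nitroprusside (4 mL), PBS pH 7.4 (1 mL) and sample or ascorbic acid in DMSO (1 mL, 12.5–100 µg/mL), incubated 150 min at 25 °C. Nitrite detected with sulphanilic acid (5 min) then naphthylethylenediamine (30 min, diffused light). Read at […]. Triplicate. % inhibition = [1 − (Vt/Vc)] × 100. IC50 derived from it.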

[2] = Antioxidant activity assessed as hydrogen peroxide scavenging activity after 10 mins
Outline: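 H2O2 (20 mM) in PBS pH 7.4. 1 mL of sample or ascorbic acid in methanol (12.5–100 µg/mL) added to 2 mL H2O2 solution. A230 read after 10 min. % inhibition = [1 − (Vt/Vc)] × 100. Triplicate, averaged. IC50 derived from % inhibition across concentrations.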

[3] = Antioxidant activity assessed as inhibition of lipid peroxidation using egg lecithin liposomes incubated for 1 hr
Outline: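 Egg lecithin (3 mg/mL, phosphate buffer pH 7.4) sonicated 10 min to form liposomes. Sample or ascorbic acid (12.5–100 µg/mL) added. Peroxidation induced with FeCl3 and L-ascorbic acid, 1 h at 37 °C. Stopped with HCl/TCA/TBA/BHA, boiled 15 min, centrifuged, supernatant read at 532 nm. Triplicate. % inhibition vs control. IC50 derived.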

[4] = Antioxidant activity assessed as potassium ferricyanide ion reducing power after 20 mins
Outline: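 Oyaizu method. Samples or ascorbic acid in DMF (12.5–100 µg/mL) mixed with 0.2 M phosphate buffer pH 6.6 and 1% potassium ferricyanide, 20 min at 50 °C. 10% TCA added, centrifuged. Supernatant mixed with water and 0.1% FeCl3, read at 700 nm. % = [(Vt/Vc) − 1] × 100. IC50 derived.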

[5] = Antiinflammatory activity assessed as inhibition of albumin denaturation at 100 ug/ml by UV-visible spectrophotometry
Outline: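 Compounds dissolved in minimal DMF, diluted in PBS pH 7.4 (final DMF <2.5%). 1 mL test solution (100 µg/mL) plus 1 mL 1% albumin in PBS, 15 min at 27 ± 1 °C, then heated 10 min at 60 ± 1 °C. After cooling, turbidity read at 660 nm. % inhibition = [(Vt/Vc) − 1] × 100 against a no-drug control. Triplicate, averaged. Diclofenac standard.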

Metaphire posthuma [6] = test: Anthelmintic activity against Pheretima posthuma assessed as time taken for complete parasite paralysis at 0.1% w/v
Outline: (§1)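 Earthworms (Pheretima posthuma) exposed to test solutions at 0.1, 0.2 and 0.5% w/v; time in minutes to complete paralysis (worms motionless) recorded. Albendazole as standard. Mean of three determinations ± S.D.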

Metaphire posthuma [7] = test: Anthelmintic activity against Pheretima posthuma assessed as time taken for complete parasite paralysis at 0.2% w/v; outline: as §1
Metaphire posthuma [8] = test: Anthelmintic activity against Pheretima posthuma assessed as time taken for complete parasite paralysis at 0.5% w/v; outline: as §1
Metaphire posthuma [9] = test: Anthelmintic activity against Pheretima posthuma assessed as time taken for parasite death at 0.1% w/v
Outline: (§2)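 Earthworms (Pheretima posthuma, spelled Perituma posthuma in text) exposed to test compounds at 0.1, 0.2 and 0.5% w/v. Albendazole served as standard, with an untreated control. Paralysis was recorded as the time until worms became motionless, then time to death was recorded, in minutes. Each value is the mean of three determinations with S.D.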

Metaphire posthuma [10] = test: Anthelmintic activity against Pheretima posthuma assessed as time taken for parasite death at 0.2% w/v; outline: as §2
Metaphire posthuma [11] = test: Anthelmintic activity against Pheretima posthuma assessed as time taken for parasite death at 0.5% w/v; outline: as §2
Escherichia coli [12] = test: Antimicrobial activity against Escherichia coli at 25 ug/ml by agar plate diffusion technique; conditions: read-out: IZ
Outline: (§3)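 Agar plate diffusion against E. coli, P. aeruginosa, S. aureus and B. subtilis, with compounds at 25, 50 and 100 µg/mL. Streptomycin as standard.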

Escherichia coli [13] = test: Antimicrobial activity against Escherichia coli at 50 ug/ml by agar plate diffusion technique; conditions: read-out: IZ; outline: as §3
Escherichia coli [14] = test: Antimicrobial activity against Escherichia coli at 100 ug/ml by agar plate diffusion technique; conditions: read-out: IZ; outline: as §3
Pseudomonas aeruginosa [15] = test: Antimicrobial activity against Pseudomonas aeruginosa at 25 ug/ml by agar plate diffusion technique; conditions: read-out: IZ; outline: as §3
Pseudomonas aeruginosa [16] = test: Antimicrobial activity against Pseudomonas aeruginosa at 50 ug/ml by agar plate diffusion technique; conditions: read-out: IZ; outline: as §3
Pseudomonas aeruginosa [17] = test: Antimicrobial activity against Pseudomonas aeruginosa at 100 ug/ml by agar plate diffusion technique; conditions: read-out: IZ; outline: as §3
Bacillus subtilis [18] = test: Antimicrobial activity against Bacillus subtilis at 25 ug/ml by agar plate diffusion technique; conditions: read-out: IZ; outline: as §3
Bacillus subtilis [19] = test: Antimicrobial activity against Bacillus subtilis at 50 ug/ml by agar plate diffusion technique; conditions: read-out: IZ; outline: as §3
Bacillus subtilis [20] = test: Antimicrobial activity against Bacillus subtilis at 100 ug/ml by agar plate diffusion technique; conditions: read-out: IZ; outline: as §3
Staphylococcus aureus [21] = test: Antimicrobial activity against Staphylococcus aureus at 25 ug/ml by agar plate diffusion technique; conditions: read-out: IZ; outline: as §3
Staphylococcus aureus [22] = test: Antimicrobial activity against Staphylococcus aureus at 50 ug/ml by agar plate diffusion technique; conditions: read-out: IZ; outline: as §3
Staphylococcus aureus [23] = test: Antimicrobial activity against Staphylococcus aureus at 100 ug/ml by agar plate diffusion technique; conditions: read-out: IZ; outline: as §3
Candida albicans [24] = test: Antimicrobial activity against Candida albicans at 25 ug/ml by paper disc method; conditions: read-out: IZ
Outline: (§4)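 Paper disc method against A. niger and C. albicans, with compounds at 25, 50 and 100 µg/mL. Amphotericin-B as standard.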

Candida albicans [25] = test: Antimicrobial activity against Candida albicans at 50 ug/ml by paper disc method; conditions: read-out: IZ; outline: as §4
Candida albicans [26] = test: Antimicrobial activity against Candida albicans at 100 ug/ml by paper disc method; conditions: read-out: IZ; outline: as §4
Aspergillus niger [27] = test: Antimicrobial activity against Aspergillus niger at 25 ug/ml by paper disc method; conditions: read-out: IZ; outline: as §4
Aspergillus niger [28] = test: Antimicrobial activity against Aspergillus niger at 50 ug/ml by paper disc method; conditions: read-out: IZ; outline: as §4
Aspergillus niger [29] = test: Antimicrobial activity against Aspergillus niger at 100 ug/ml by paper disc method; conditions: read-out: IZ; outline: as §4

| Structure (SMILES) | IC50 [1] [µg/mL] | IC50 [2] [µg/mL] | IC50 [3] [µg/mL] | IC50 [4] [µg/mL] | inhibition [5] [%] | Time (Metaphire posthuma [6]) [min] | Time (Metaphire posthuma [7]) [min] | Time (Metaphire posthuma [8]) [min] | Time (Metaphire posthuma [9]) [min] | Time (Metaphire posthuma [10]) [min] | Time (Metaphire posthuma [11]) [min] | zone of inhibition at 25 µg/mL (Escherichia coli [12]) [mm] | zone of inhibition at 50 µg/mL (Escherichia coli [13]) [mm] | zone of inhibition at 100 µg/mL (Escherichia coli [14]) [mm] | zone of inhibition at 25 µg/mL (Pseudomonas aeruginosa [15]) [mm] | zone of inhibition at 50 µg/mL (Pseudomonas aeruginosa [16]) [mm] | zone of inhibition at 100 µg/mL (Pseudomonas aeruginosa [17]) [mm] | zone of inhibition at 25 µg/mL (Bacillus subtilis [18]) [mm] | zone of inhibition at 50 µg/mL (Bacillus subtilis [19]) [mm] | zone of inhibition at 100 µg/mL (Bacillus subtilis [20]) [mm] | also measured |
| --- | --- | --- | --- | --- | --- | --- | --- | --- | --- | --- | --- | --- | --- | --- | --- | --- | --- | --- | --- | --- | --- |
| CSc1nc(-c2ccccc2Cl)c(C#N)c(=O)n1C | 81 (≈ 278 µM) | 67 (≈ 230 µM) | 72 (≈ 247 µM) | 76 (≈ 260 µM) | 72.2 | 55.29 | 40.27 | 40.61 | 72.39 | 55.8 | 50.24 | 9.64 | 10.2 | 12.4 | 8.52 | 10.4 | 12 | 14.2 | 19.3 | 28.8 | zone of inhibition at 25 µg/mL (Staphylococcus aureus [21]): 9.4 mm; zone of inhibition at 50 µg/mL (Staphylococcus aureus [22]): 12.3 mm; zone of inhibition at 100 µg/mL (Staphylococcus aureus [23]): 16.8 mm; zone of inhibition at 25 µg/mL (Candida albicans [24]): 9.18 mm; zone of inhibition at 50 µg/mL (Candida albicans [25]): 13.8 mm; zone of inhibition at 100 µg/mL (Candida albicans [26]): 20.8 mm; zone of inhibition at 25 µg/mL (Aspergillus niger [27]): 10.6 mm; zone of inhibition at 50 µg/mL (Aspergillus niger [28]): 10.6 mm; zone of inhibition at 100 µg/mL (Aspergillus niger [29]): 17.5 mm |
| CCOC(=O)c1cnn(-c2nc(-c3ccco3)c(C#N)c(=O)n2C)c1N | 108 (≈ 305 µM) | 104 (≈ 294 µM) | 116 (≈ 327 µM) | 91 (≈ 257 µM) | 42.2 | 47.26 | 42.22 | 45.98 | 58.76 | 55.23 | 54.82 | 13 | 14.2 | 18 | 9.19 | 12.1 | 19.9 | 12.9 | 14.1 | 18.3 | zone of inhibition at 25 µg/mL (Staphylococcus aureus [21]): 10.9 mm; zone of inhibition at 50 µg/mL (Staphylococcus aureus [22]): 14.1 mm; zone of inhibition at 100 µg/mL (Staphylococcus aureus [23]): 17.7 mm; zone of inhibition at 25 µg/mL (Candida albicans [24]): 10.9 mm; zone of inhibition at 50 µg/mL (Candida albicans [25]): 12.3 mm; zone of inhibition at 100 µg/mL (Candida albicans [26]): 18 mm; zone of inhibition at 25 µg/mL (Aspergillus niger [27]): 10.1 mm; zone of inhibition at 50 µg/mL (Aspergillus niger [28]): 13.1 mm; zone of inhibition at 100 µg/mL (Aspergillus niger [29]): 20.4 mm |
| COc1cccc(-c2nc(NN)n(C)c(=O)c2C#N)c1OC | 54 (≈ 179 µM) | 36 (≈ 119 µM) | 37 (≈ 123 µM) | 44 (≈ 146 µM) | 24.6 | 55.23 | 55.57 | 51.42 | 71.45 | 70.25 | 67.22 | 7.38 | 7.16 | 8.12 | 6.15 | 8.12 | 9.15 | 9.9 | 12.2 | 16.7 | zone of inhibition at 25 µg/mL (Staphylococcus aureus [21]): 8.72 mm; zone of inhibition at 50 µg/mL (Staphylococcus aureus [22]): 11.2 mm; zone of inhibition at 100 µg/mL (Staphylococcus aureus [23]): 15.8 mm; zone of inhibition at 25 µg/mL (Candida albicans [24]): 10.1 mm; zone of inhibition at 50 µg/mL (Candida albicans [25]): 11 mm; zone of inhibition at 100 µg/mL (Candida albicans [26]): 17.9 mm; zone of inhibition at 25 µg/mL (Aspergillus niger [27]): 8.38 mm; zone of inhibition at 50 µg/mL (Aspergillus niger [28]): 10.3 mm; zone of inhibition at 100 µg/mL (Aspergillus niger [29]): 16.7 mm |
